Screens deposited in PubChem by Johns Hopkins Ion Channel Center.
Sampled rows, rich in hits. Any-hit rate of the full collection: about 3.7%.
hERG rescue: shields human hERG channel from block by proarrhythmic agents; Q12809; CHO-hERG, FluxOR thallium flux, dofetilide IC70 present; activation (rescue from dofetilide block), less the hit threshold, % at 10 µM; actives 0.51% (n = 310,000);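 active means activation above the mean of controls blocked by dofetilide plus 5 SD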;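 further: thallium influx through hERG after potassium depolarization seen as dye fluorescence rise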
Target sequence (Q12809 whole entry, looked up): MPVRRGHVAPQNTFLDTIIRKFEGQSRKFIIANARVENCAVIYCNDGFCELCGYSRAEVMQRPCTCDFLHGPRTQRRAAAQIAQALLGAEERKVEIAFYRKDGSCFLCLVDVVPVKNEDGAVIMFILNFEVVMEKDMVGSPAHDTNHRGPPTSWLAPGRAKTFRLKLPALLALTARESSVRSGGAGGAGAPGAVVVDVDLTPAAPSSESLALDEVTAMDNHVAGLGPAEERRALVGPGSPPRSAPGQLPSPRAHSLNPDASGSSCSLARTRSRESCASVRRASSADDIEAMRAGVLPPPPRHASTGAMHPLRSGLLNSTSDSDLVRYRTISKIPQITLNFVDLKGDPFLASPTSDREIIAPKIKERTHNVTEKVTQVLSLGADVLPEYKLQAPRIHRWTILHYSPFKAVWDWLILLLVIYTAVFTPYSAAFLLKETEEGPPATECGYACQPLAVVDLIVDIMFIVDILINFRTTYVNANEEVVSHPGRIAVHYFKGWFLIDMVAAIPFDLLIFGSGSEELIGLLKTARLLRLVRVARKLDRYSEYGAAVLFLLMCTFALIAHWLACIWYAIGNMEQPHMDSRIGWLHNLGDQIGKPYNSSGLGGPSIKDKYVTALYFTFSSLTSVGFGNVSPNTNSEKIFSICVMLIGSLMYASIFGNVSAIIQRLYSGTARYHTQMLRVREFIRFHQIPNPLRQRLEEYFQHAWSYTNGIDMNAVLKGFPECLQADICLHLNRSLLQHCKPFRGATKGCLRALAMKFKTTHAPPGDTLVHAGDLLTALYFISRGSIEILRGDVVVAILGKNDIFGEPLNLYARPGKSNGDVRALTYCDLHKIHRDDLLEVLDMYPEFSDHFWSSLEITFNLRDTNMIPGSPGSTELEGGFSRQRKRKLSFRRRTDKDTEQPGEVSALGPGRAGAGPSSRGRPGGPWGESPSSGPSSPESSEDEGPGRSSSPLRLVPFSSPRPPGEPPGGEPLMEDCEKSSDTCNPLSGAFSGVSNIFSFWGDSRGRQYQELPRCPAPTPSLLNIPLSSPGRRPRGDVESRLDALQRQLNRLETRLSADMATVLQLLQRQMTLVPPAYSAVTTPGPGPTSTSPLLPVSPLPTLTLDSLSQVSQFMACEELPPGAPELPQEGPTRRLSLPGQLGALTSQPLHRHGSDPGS
KCNQ1 act: potentiators or activators of human KCNQ1 potassium channel; CHO-K1 KCNQ1, thallium flux FluxOR fluorescence; stronger effect = higher value; P51787; actives 0.35% (n = 310,000); AID 2648; B-score at 10 µM;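 active means fluorescence ratio B-score, a plate-corrected score, at least three library SD, with initial intensity B-score within 5 SD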
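Assay system: CHO-K1 cells stably expressing KCNQ1; Medium: assay buffer with matched DMSO; Also added: K+/Tl+ depolarizing stimulus; Dosing: single dose; Timing: dye 90 min, compound 20 min, room temperature; Measured by: kinetic FluxOR thallium fluorescence, 10-s 1-Hz baseline, 110-s post-stimulus read; Read-out: peak-minus-minimum fluorescence over initial fluorescence, negative-control normalized, B-scored.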
KCNQ1 block: blocks the human KCNQ1 potassium channel | AID 2642 | B-score at 10 µM | actives 1.3% (n = 310,000) | CHO-K1 KCNQ1, FluxOR thallium flux fluorescence; stronger effect = higher value;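 active means compounds whose thallium flux B-score, printed positive for inhibition, exceeds three library SD while starting fluorescence stays within three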;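 further: channel opened by potassium depolarization with thallium stimulus after 20 min compound exposure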
Kir21 block: blocks the mouse Kir2.1 inward-rectifier potassium channel. P35561. HEK293-Kir2.1, FluxOR thallium flux fluorescence; stronger effect = lower value. B-score at 10 µM. actives 0.85% (n = 310,000). AID 1672;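 active means fluorescence ratio B-score at or below minus 3 SD of library scores, with starting-brightness B-score within 2 SD, cut at about -4.2 in these data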;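 further: channel flux triggered by added potassium and thallium sulfate stimulus; B-score of peak minus minimum fluorescence over baseline after thallium stimulus; more negative B-score means stronger Kir2.1 block with less thallium influx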
KCNK3 block: human KCNK3 channel inhibition, primary screen; CHO-KCNK3 thallium flux, FluxOR fluorescence; stronger effect = lower value; actives 0.84% (n = 340,000); B-score at 10 µM;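 active means B-score under library mean minus 4 SD, starting fluorescence ratio at most library mean plus 5 SD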;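 further: more negative B-score means stronger inhibition of thallium flux through KCNK3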
KCNK9 inh: human KCNK9 channel inhibition; actives 1.2% (n = 310,000); B-score at 10 µM; AID 488922; HEK293 KCNK9, FluxOR thallium flux fluorescence; stronger effect = lower value; Q9NPC2;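 active means ratio B-score over 3 SD below the library mean, with starting fluorescence within 5 SD of its mean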;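 further: negative B-score means less thallium flux so channel inhibition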
Each line names hits and unclear results; the compound was inactive in the other large screens.

O=C(Nc1ccccc1Cc1ccccc1)c1ccccc1NS(=O)(=O)c1ccc(Cl)s1	KCNQ1 block 8
CC(C)(C)c1cc(C2COC(=O)COCCOCC(=O)OCCOCCO2)cc(C(C)(C)C)c1O (centres undefined)	none (no result: hERG rescue, KCNQ1 act, KCNQ1 block, Kir21 block, KCNK9 inh)
O=C(NC(=S)Nc1ncc(Br)cc1Br)c1ccccc1	KCNQ1 act 7
CCN(CC)S(=O)(=O)c1ccc(N2CCOCC2)c(NC(=O)c2ccc(=O)[nH]c2)c1	none (no result: hERG rescue, KCNQ1 act, KCNQ1 block, Kir21 block, KCNK9 inh)
CCOC(=O)NC(=S)Nc1ccc(C(C)(C)C)cc1Br	hERG rescue 10.7, KCNQ1 act 22
COC(=O)c1cc(NC(=O)COC(=O)CN2C(=O)C3CC=CCC3C2=O)cc(C(=O)OC)c1 (centres undefined)	none (no result: hERG rescue, KCNQ1 act, KCNQ1 block, Kir21 block, KCNK9 inh)
O=C1NC(Cc2c[nH]c3ccccc23)C(=O)N1CCOc1ccc(F)cc1 (centres undefined)	Kir21 block -5.3
Oc1ccccc1Oc1c(F)c(F)nc(N2CCCC2)c1F	none
CCCCCCc1cc2cc(-c3nnc(-c4cc(OC)c(OC)c(OC)c4)o3)c(=O)oc2cc1O	KCNQ1 block 15 (no result: KCNK3 block)
O=c1oc(CCCO)cc2ccccc12	none (no result: hERG rescue, KCNQ1 act, KCNQ1 block, Kir21 block, KCNK9 inh)
COc1ccccc1CNC(=O)CN1C(=O)N(C)C2(CCCCC2)C1=O	none (no result: hERG rescue, KCNQ1 act, KCNQ1 block, Kir21 block, KCNK9 inh)
Cc1ccc(S(=O)(=O)N(C)CC(=O)N2CC(C)OC(C)C2)cc1 (centres undefined)	none
CCN(CC)c1ccc(C=C2C(=O)OC(c3ccccc3)OC2=O)cc1 (centres undefined)	none
CC(C)(CSc1ccccn1)NS(=O)(=O)c1ccccc1	none
O=C(CN1C(=O)S/C(=C\c2ccccc2)C1=O)Nc1cc([N+](=O)[O-])ccc1O	KCNQ1 block 8
CCc1nc2ccccc2n1CC(=O)NC1CCS(=O)(=O)C1 (centres undefined)	none (no result: hERG rescue, KCNQ1 act, KCNQ1 block, Kir21 block, KCNK9 inh)
CCN1CCN(CCNC(=O)c2ccc(/C=C3/Sc4ccccc4N(Cc4ccccc4C)C3=O)cc2)CC1	KCNQ1 block 14, Kir21 block -5.57
CCOc1ccc(-c2cnc(NCc3cccc4ccccc34)n2CCOC)cc1	KCNQ1 block 10, KCNK3 block -9.5
COc1ccc2nc(N=Nc3ccc(O)c4ccccc34)sc2c1	hERG rescue 11, KCNQ1 act 18
Cc1ccc(/C=N/NC(=O)CNC(=O)c2cccs2)o1	Kir21 block -5.5
CNC(=O)c1cc(S(=O)(=O)Nc2ccc3c(c2)OCO3)ccc1C	none
O=C(Cn1cc(C(F)(F)F)cc(Cl)c1=O)Nc1cccc(S(=O)(=O)N2CCCCC2)c1	none (no result: hERG rescue, KCNQ1 act, KCNQ1 block, Kir21 block, KCNK9 inh)
COc1ccc(CCNC(=O)Cn2cccc2C(=O)c2ccccc2C)cc1OC	Kir21 block -5
CCOCCOCN(C#N)c1nc(OC)nc(N(C)C)n1	hERG rescue 48.9
Clc1ccc(C2=C3CCCCn4c(-c5ccccc5)c[n+](c43)C2)cc1	KCNQ1 block 7
Cc1cc(C)c(/C=N/NC(N)=O)c(C)c1/C=N/NC(N)=O	none
Cc1ccc(C(=O)N/N=C(/CC(=O)c2cccs2)C(F)(F)F)cc1	hERG rescue 16, KCNQ1 act 13
CC1(C)C[C@@H]2C[C@@](C)(CN2C(=O)c2cc(COc3cccc(C(F)(F)F)c3)on2)C1	KCNQ1 block 7
Cc1ccc(NC(=O)c2ccccc2NS(=O)(=O)c2ccc(Cl)s2)cc1	KCNK9 inh -7.5
COc1ccc(CCCNC(=O)C2CCC(=O)N(CC3CCCCC3)C2)cc1 (centres undefined)	none
CC(C)N1CCN(S(=O)(=O)c2ccccc2)c2ccccc21	none (no result: hERG rescue, KCNQ1 act, KCNQ1 block, Kir21 block, KCNK9 inh)
O=C(Oc1ccc(=O)n(-c2ccccc2)n1)c1ccc(F)cc1	none
COc1ccc(C2CC(c3ccccc3)=NN2C(=O)CCCC(=O)O)cc1 (centres undefined)	none
CCC(CCC(=O)NNC(=O)Cc1ccc([N+](=O)[O-])cc1)C(=O)O (centres undefined)	none
N#Cc1ccccc1OCC(=O)OCC(=O)c1ccc2c(c1)NC(=O)CO2	hERG rescue 5.4
CCc1cc(CC)c(/C=N/NC(N)=O)c(CC)c1	Kir21 block -7.26
Cc1ccccc1NC(=S)N(CCc1c(C)[nH]c2ccc(F)cc12)Cc1cccnc1	none
OC(CNC1CCCc2ccccc21)COc1ccc2ccccc2c1 (centres undefined)	Kir21 block -10
c1ccc(Nc2nc(N3CCCC3)nc(N3CCCC3)n2)cc1	none
CN(Cc1ccccc1)c1ccc2nnc(-c3ccccc3)n2n1	Kir21 block -5.17
O=C(COC(=O)c1cccnc1Cl)Nc1ccc2c(c1)OCCO2	hERG rescue 37.3
CCOc1ccc2nc(/N=C/c3c(C)[nH]n(-c4ccccc4)c3=O)sc2c1	hERG rescue 57.5, KCNQ1 act 55
CC(=O)N1c2ccccc2-c2nc3ccccc3n2C1C (centres undefined)	none
CCOC(=O)N1CCN(c2ncnc3scc(-c4ccc(Cl)cc4)c23)CC1	none
O=C(COC(=O)c1ccccc1)c1ccc(Br)cc1	KCNK9 inh -6.8
S=C(NCCC(c1ccccc1)c1ccccc1)Nc1ccc(Cl)cc1	KCNQ1 block 9
CCCCc1c(C)nc2nc(SCc3ccc(Cl)cc3)[nH]n2c1=O	KCNQ1 block 6
CCOc1ccc(N2Nc3n[nH]c(N)c3N2)cc1	hERG rescue 37.1
COc1cccc(CNC(=S)Nc2ccc(Cl)cc2C)c1	none
CCOC(=O)C1=C(CSc2nc(-c3ccncc3)ccc2C#N)OC(N)=C(C#N)C1c1ccc(OC)cc1 (centres undefined)	KCNK9 inh -7.9
Cc1ccc(CN2CCN(C3CCCC3)C(CCO)C2)s1 (centres undefined)	none
CCCCOC(=O)Cn1c(=O)n(CC(=O)OCCCC)c2ccccc21	Kir21 block -6.1
NNc1ccc2c(C(F)(F)F)cc(C(F)(F)F)nc2n1	none
Cc1ccc(NC(=O)c2ccc3c(c2)OCCO3)cc1S(=O)(=O)Nc1cccc(Cl)c1	KCNQ1 block 6
Cc1c(C)n(Cc2ccccc2)c2ccc(C(=O)OCCN(C)C)cc12	Kir21 block -9.48
O=C(O)CCn1c(SCc2ccccc2)nc2ccccc21	none
COc1ccccc1OCCSc1nnc(C)n1-c1ccccc1	none
CCOc1ccc(OCCN2C(=O)NC(Cc3c[nH]c4ccccc34)C2=O)cc1 (centres undefined)	none
CN(CCCC(=O)N1CCCC(C(N)=O)C1)S(=O)(=O)c1ccc(F)cc1 (centres undefined)	none
C[C@H](CO)N1C[C@H](C)[C@@H](CN(C)Cc2ccccc2)Oc2c(NC(=O)Cc3ccccc3)cccc2C1=O	none (no result: hERG rescue, KCNQ1 act, KCNQ1 block, Kir21 block, KCNK9 inh)
O=C(/C=C1\NC2(CCCC2)Cc2ccccc21)C(=O)N/N=C/c1ccccc1O	none
c1ccc(-c2nnc3ccc(N4CCCC4)nn23)cc1	none
COc1ccc(C(=O)NC(=S)N2CCN(c3ccccc3OC)CC2)cc1OC	none
